Source: paper PMC6982609 (Nature chemical biology, 2019)

Experiments:
[1] = system: TNBC cells; experiment: Growth inhibition of TNBC cells by EZH2 inhibitors; format: cell-based
[2] = system: MDA-MB-468 cells; experiment: Live-cell imaging proliferation/cell death assay with ER-stress inducer; format: cell-based
How it was run: (§1)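 Cells (1 to 3 × 10^3 per well) were seeded in 96-well plates in duplicate and dosed at the indicated concentrations. Plates were imaged in an IncuCyte live-cell system inside a 37 °C, 5% CO2 incubator. Confluence was derived from phase-contrast images. For cell death, medium contained 1.5 μM DRAQ7, and red-fluorescent dead-cell counts were recorded by automated fluorescence microscopy.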

[3] = system: MDA-MB-231 cells; experiment: as above; format: cell-based
How it was run: as §1

[4] = system: EZH2; settings: read-out: IC50 for EZH2; cited from earlier work

With `CC[C@H](C)n1cc(C)c2c(C(=O)NCc3c(C)cc(C)[nH]c3=O)cc(-c3ccc(N4CCNCC4)nc3)cc21` [GSK126] the “growth inhibition and apoptosis induction in TNBC cells” value [1] was “failed to inhibit growth”.
With tunicamycin the “induction of cell death” value [2] was “effectively induced cell death” and the “induction of cell death” value [3] was “not in MDA-MB-231 cells”.
In the case of `CCCc1cc(C)[nH]c(=O)c1CNC(=O)c1cc(-c2ccc(N3CCN(C(=O)CCOCCOCCOCCOCCOCCOCCOCCOCCOCCOCCOCCOCCNC(=O)CCCC[C@@H]4SC[C@@H]5NC(=O)N[C@@H]54)CC3)nc2)cc2c1cnn2C(C)C` [UNC2399], the IC50 [4] is given as 17 nM.
With `COc1cc(C)[nH]c(=O)c1CNC(=O)c1c(C)n([C@H](C)C2CCN(CC(F)(F)F)CC2)c2ccccc12` [CPI-1205, (R)-N-((4-methoxy-6-methyl-2-oxo-1,2-dihydropyridin-3-yl)methyl)-2-methyl-1-(1-(1-(2,2,2-trifluoroethyl)piperidin-4-yl)ethyl)-1H-indole-3-carboxamide] the “growth inhibition and apoptosis induction in TNBC cells” value [1] was “failed to inhibit growth”.
